In ChEMBL document CHEMBL4689842, “EUbOPEN Chemogenomics Library wave 1” (2021):

Tested on: Fibroblast
Experiment: Multiplex assay against human fibroblast
Type: toxicity, cell-based
Summary of the method: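 Per cents of healthy-nucleus cells form the tubulin, mitochondrial-mass and membrane-permeability phenotype values. Live cells were stained at seeding with Hoechst33342, BioTracker Green Microtubule Cytoskeleton Dye, MitoTracker Red and Annexin V Alexa Fluor 680. After compound addition they were imaged on a CQ1 microscope at 37°C and 5% CO2, and CellPathfinder machine-learning gating split them into Hoechst high-intensity objects or normal cells, normal cells into healthy, pyknosed or fragmented nuclei, and pyknosed cells into mitotic or apoptotic.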

[1] = 12 h, 1 µM, compound concentration 1 uM, replicate 1
[2] = 12 h, 1 µM, compound concentration 1 uM, replicate 2
[3] = 12 h, 10 µM, compound concentration 10 uM, replicate 1
[4] = 12 h, 10 µM, compound concentration 10 uM, replicate 2
[5] = 24 h, 1 µM, compound concentration 1 uM, replicate 1
[6] = 24 h, 1 µM, compound concentration 1 uM, replicate 2
[7] = 24 h, 10 µM, compound concentration 10 uM, replicate 1
[8] = 24 h, 10 µM, compound concentration 10 uM, replicate 2
[9] = 48 h, 1 µM, compound concentration 1 uM, replicate 1
[10] = 48 h, 1 µM, compound concentration 1 uM, replicate 2
[11] = 48 h, 10 µM, compound concentration 10 uM, replicate 1
[12] = 48 h, 10 µM, compound concentration 10 uM, replicate 2

CNc1cc(Oc2cc(C(=O)Nc3cc(N4CCN(C)CC4)cc(C(F)(F)F)c3)ccc2C)ncn1
Population Apoptotic (%) [1]: 61% | Population Fragmented Nuclei (%) [1]: 31% | Population Healthy Nuclei (%) [1]: 39% | Population Hoechst High Intensity Objects (%) [1]: 9% | Population Membrane Permeable-Phenotype (%) [1]: 25% | Population Mitochondria Different-Phenotype (%) [1]: 17% | Population Mitotic Cells (%) [1]: 38% | Population Normal (%) [1]: 90% | Population Pyknosed Nuclei (%) [1]: 29% | Population Tubulin-Different-Phenotype (%) [1]: 53% | Total Cell Count [1]: 147 | Population Apoptotic (%) [2]: 54% | Population Fragmented Nuclei (%) [2]: 10% | Population Healthy Nuclei (%) [2]: 73% | Population Hoechst High Intensity Objects (%) [2]: 2% | Population Membrane Permeable-Phenotype (%) [2]: 10% | Population Mitochondria Different-Phenotype (%) [2]: 60% | Population Mitotic Cells (%) [2]: 45% | Population Normal (%) [2]: 97% | Population Pyknosed Nuclei (%) [2]: 16% | Population Tubulin-Different-Phenotype (%) [2]: 52% | Total Cell Count [2]: 56 | Population Apoptotic (%) [3]: 54% | Population Fragmented Nuclei (%) [3]: 27% | Population Healthy Nuclei (%) [3]: 26% | Population Hoechst High Intensity Objects (%) [3]: 18% | Population Membrane Permeable-Phenotype (%) [3]: 37% | Population Mitochondria Different-Phenotype (%) [3]: 45% | Population Mitotic Cells (%) [3]: 45% | Population Normal (%) [3]: 81% | Population Pyknosed Nuclei (%) [3]: 46% | Population Tubulin-Different-Phenotype (%) [3]: 65% | Total Cell Count [3]: 186 | Population Apoptotic (%) [4]: 73% | Population Fragmented Nuclei (%) [4]: 24% | Population Healthy Nuclei (%) [4]: 13% | Population Hoechst High Intensity Objects (%) [4]: 33% | Population Membrane Permeable-Phenotype (%) [4]: 58% | Population Mitochondria Different-Phenotype (%) [4]: 66% | Population Mitotic Cells (%) [4]: 26% | Population Normal (%) [4]: 66% | Population Pyknosed Nuclei (%) [4]: 61% | Population Tubulin-Different-Phenotype (%) [4]: 66% | Total Cell Count [4]: 70 | Population Apoptotic (%) [5]: 61% | Population Fragmented Nuclei (%) [5]: 30% | Population Healthy Nuclei (%) [5]: 38% | Population Hoechst High Intensity Objects (%) [5]: 11% | Population Membrane Permeable-Phenotype (%) [5]: 16% | Population Mitochondria Different-Phenotype (%) [5]: 10% | Population Mitotic Cells (%) [5]: 38% | Population Normal (%) [5]: 88% | Population Pyknosed Nuclei (%) [5]: 30% | Population Tubulin-Different-Phenotype (%) [5]: 71% | Total Cell Count [5]: 163 | Population Apoptotic (%) [6]: 50% | Population Fragmented Nuclei (%) [6]: 16% | Population Healthy Nuclei (%) [6]: 63% | Population Hoechst High Intensity Objects (%) [6]: 6% | Population Membrane Permeable-Phenotype (%) [6]: 13% | Population Mitochondria Different-Phenotype (%) [6]: 68% | Population Mitotic Cells (%) [6]: 50% | Population Normal (%) [6]: 93% | Population Pyknosed Nuclei (%) [6]: 19% | Population Tubulin-Different-Phenotype (%) [6]: 51% | Total Cell Count [6]: 58 | Population Apoptotic (%) [7]: 80% | Population Fragmented Nuclei (%) [7]: 34% | Population Healthy Nuclei (%) [7]: 19% | Population Hoechst High Intensity Objects (%) [7]: 18% | Population Membrane Permeable-Phenotype (%) [7]: 15% | Population Mitochondria Different-Phenotype (%) [7]: 57% | Population Mitotic Cells (%) [7]: 19% | Population Normal (%) [7]: 81% | Population Pyknosed Nuclei (%) [7]: 45% | Population Tubulin-Different-Phenotype (%) [7]: 76% | Total Cell Count [7]: 163 | Population Apoptotic (%) [8]: 76% | Population Fragmented Nuclei (%) [8]: 16% | Population Healthy Nuclei (%) [8]: 23% | Population Hoechst High Intensity Objects (%) [8]: 48% | Population Membrane Permeable-Phenotype (%) [8]: 80% | Population Mitochondria Different-Phenotype (%) [8]: 80% | Population Mitotic Cells (%) [8]: 23% | Population Normal (%) [8]: 51% | Population Pyknosed Nuclei (%) [8]: 60% | Population Tubulin-Different-Phenotype (%) [8]: 80% | Total Cell Count [8]: 76 | Population Apoptotic (%) [9]: 84% | Population Fragmented Nuclei (%) [9]: 37% | Population Healthy Nuclei (%) [9]: 43% | Population Hoechst High Intensity Objects (%) [9]: 15% | Population Membrane Permeable-Phenotype (%) [9]: 12% | Population Mitochondria Different-Phenotype (%) [9]: 10% | Population Mitotic Cells (%) [9]: 16% | Population Normal (%) [9]: 84% | Population Pyknosed Nuclei (%) [9]: 19% | Population Tubulin-Different-Phenotype (%) [9]: 65% | Total Cell Count [9]: 150 | Population Apoptotic (%) [10]: 60% | Population Fragmented Nuclei (%) [10]: 43% | Population Healthy Nuclei (%) [10]: 52% | Population Hoechst High Intensity Objects (%) [10]: 23% | Population Mitochondria Different-Phenotype (%) [10]: 3% | Population Mitotic Cells (%) [10]: 40% | Population Normal (%) [10]: 76% | Population Pyknosed Nuclei (%) [10]: 4% | Population Tubulin-Different-Phenotype (%) [10]: 49% | Total Cell Count [10]: 158 | Population Apoptotic (%) [11]: 75% | Population Fragmented Nuclei (%) [11]: 59% | Population Healthy Nuclei (%) [11]: 10% | Population Hoechst High Intensity Objects (%) [11]: 30% | Population Membrane Permeable-Phenotype (%) [11]: 36% | Population Mitochondria Different-Phenotype (%) [11]: 54% | Population Mitotic Cells (%) [11]: 24% | Population Normal (%) [11]: 69% | Population Pyknosed Nuclei (%) [11]: 30% | Population Tubulin-Different-Phenotype (%) [11]: 72% | Total Cell Count [11]: 155 | Population Apoptotic (%) [12]: 100% | Population Fragmented Nuclei (%) [12]: 84% | Population Healthy Nuclei (%) [12]: 11% | Population Hoechst High Intensity Objects (%) [12]: 34% | Population Membrane Permeable-Phenotype (%) [12]: 20% | Population Mitochondria Different-Phenotype (%) [12]: 80% | Population Mitotic Cells (%) [12]: 0% | Population Normal (%) [12]: 65% | Population Pyknosed Nuclei (%) [12]: 4% | Population Tubulin-Different-Phenotype (%) [12]: 80% | Total Cell Count [12]: 67
